The source of these data is ChEMBL document CHEMBL1123569 (J Med Chem, 1987).

Molecules are shown by their SMILES. *1 amine or outer side, *2 acyl side, *3 side chain or, on linkers, in order; H or OH if unused. Where a SMILES comes first, the peptide text is derived from it. [ ]: non-standard residue; d: D form. The star is where a group is joined. ξ: configuration not given here. Met(O2) = CS(=O)(=O)CC[C@H](N)C(=O)O; Sta = CC(C)C[C@H](N)[C@@H](O)CC(=O)O; X1 = O=C(C(N[*:1])c1cccs1)[*:2]; ξGly(cPent) = NC(C(=O)O)C1CCCC1; Cha = N[C@@H](CC1CCCCC1)C(=O)O; Isovaleryl = CC(C)CC(=O)*; ξChg = NC(C(=O)O)C1CCCCC1; ξPhg = NC(C(=O)O)c1ccccc1; Nle = CCCC[C@H](N)C(=O)O; Boc = CC(C)(C)OC(=O)*; Bn = c1ccc(C*)cc1; X2 = c1cncc(C*)c1

The assay deals with T1, Renin (Homo sapiens, UniProt P00797).
T1 sequence (P00797 whole entry): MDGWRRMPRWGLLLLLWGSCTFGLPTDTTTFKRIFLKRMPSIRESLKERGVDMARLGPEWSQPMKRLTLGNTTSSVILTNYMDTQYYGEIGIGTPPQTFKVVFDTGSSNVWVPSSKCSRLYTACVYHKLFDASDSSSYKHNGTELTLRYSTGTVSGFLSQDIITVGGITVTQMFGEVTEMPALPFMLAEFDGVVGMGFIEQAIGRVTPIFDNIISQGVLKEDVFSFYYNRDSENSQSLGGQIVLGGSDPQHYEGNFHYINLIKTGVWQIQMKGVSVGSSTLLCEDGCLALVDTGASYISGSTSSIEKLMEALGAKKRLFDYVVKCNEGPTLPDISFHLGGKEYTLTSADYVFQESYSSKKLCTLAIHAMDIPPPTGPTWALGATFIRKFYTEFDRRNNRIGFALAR
Description: Inhibition of human plasma renin. Type of assay: cell-free. The procedure, abridged: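 Enriched human plasma renin preparation, substrate its own endogenous angiotensinogen (about 2×10^-6 M). Inhibitor added over a range of increasing concentrations. Angiotensin I released was quantified by RIA. With substrate held constant across the series, IC50 is treated as linearly proportional to Ki.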
On to `COC(=O)C[C@H](O)[C@H](CC(C)C)NC(=O)[C@H](C)NC(=O)C[C@H](O)[C@H](CC(C)C)NC(=O)[C@H](Cc1ccccc1)NC(=O)[C@H](Cc1ccccc1)NC(C)=O` (Ac-FF[Sta]A[Sta]-OMe), for which the IC50 was 1410 nM.

In the case of `COC(=O)C[C@H](O)[C@H](CC(C)C)NC(=O)[C@H](C)NC(=O)C[C@H](O)[C@H](CC(C)C)NC(=O)[C@H](CCSC)NC(=O)[C@H](Cc1ccccc1)NC(=O)OC(C)(C)C` (Boc-FM[Sta]A[Sta]-OMe), the IC50 was 316 nM.

As to `COC(=O)C[C@H](O)[C@H](CC(C)C)NC(=O)[C@H](C)NC(=O)C[C@H](O)[C@H](CC(C)C)NC(=O)[C@H](CC(N)=O)NC(=O)[C@H](Cc1ccccc1)NC(=O)OC(C)(C)C` (Boc-FN[Sta]A[Sta]-OMe), it took 1200 nM to reach half-maximal inhibition (IC50).

On to `COC(=O)C[C@H](O)[C@H](CC(C)C)NC(=O)[C@H](C)NC(=O)C[C@H](O)[C@H](CC(C)C)NC(=O)[C@H](CCC(N)=O)NC(=O)[C@H](Cc1ccccc1)NC(=O)OC(C)(C)C` (Boc-FQ[Sta]A[Sta]-OMe), for which it took 316 nM to reach half-maximal inhibition (IC50).

`COC(=O)C[C@H](O)[C@H](CC(C)C)NC(=O)[C@H](C)NC(=O)C[C@H](O)[C@H](CC(C)C)NC(=O)[C@H](COCc1ccccc1)NC(=O)[C@H](Cc1ccccc1)NC(=O)OC(C)(C)C` (Boc-FS(Bn)[Sta]A[Sta]-OMe) showed an IC50 of 174 nM.

Compound `CCOC[C@H](NC(=O)[C@H](Cc1ccccc1)NC(=O)OC(C)(C)C)C(=O)N[C@@H](CC(C)C)[C@@H](O)CC(=O)N[C@@H](C)C(=O)N[C@@H](CC(C)C)[C@@H](O)CC(=O)OC` (Boc-FS(Et)[Sta]A[Sta]-OMe) showed an IC50 of 112 nM.

`COC(=O)C[C@H](O)[C@H](CC(C)C)NC(=O)[C@H](C)NC(=O)C[C@H](O)[C@H](CC(C)C)NC(=O)[C@H](COCc1cccnc1)NC(=O)[C@H](Cc1ccccc1)NC(=O)OC(C)(C)C` (Boc-FS(X2)[Sta]A[Sta]-OMe) had an IC50 of 316 nM.

Turning to `COC(=O)C[C@H](O)[C@H](CC(C)C)NC(=O)[C@H](C)NC(=O)C[C@H](O)[C@H](CC(C)C)NC(=O)[C@H](CO)NC(=O)[C@H](Cc1ccccc1)NC(=O)OC(C)(C)C` (Boc-FS[Sta]A[Sta]-OMe), the IC50 was 437 nM.

The compound `COC(=O)C[C@H](O)[C@H](CC(C)C)NC(=O)[C@H](C)NC(=O)C[C@H](O)[C@H](CC(C)C)NC(=O)[C@H](Cc1c[nH]c2ccccc12)NC(=O)[C@H](Cc1ccccc1)NC(=O)OC(C)(C)C` (Boc-FW[Sta]A[Sta]-OMe) had an IC50 of 120 nM.

`COC(=O)C[C@H](O)[C@H](CC(C)C)NC(=O)[C@H](C)NC(=O)C[C@H](O)[C@H](CC(C)C)NC(=O)[C@H](Cc1ccc(OCc2ccccc2)cc1)NC(=O)[C@H](Cc1ccccc1)NC(=O)OC(C)(C)C` (Boc-FY(Bn)[Sta]A[Sta]-OMe) showed an IC50 of 1410 nM.

In turn, `COC(=O)C[C@H](O)[C@H](CC(C)C)NC(=O)[C@H](C)NC(=O)C[C@H](O)[C@H](CC(C)C)NC(=O)[C@H](CC1CCCCC1)NC(=O)[C@H](Cc1ccccc1)NC(=O)OC(C)(C)C` (Boc-F[Cha][Sta]A[Sta]-OMe) showed an IC50 of 490 nM.

Regarding `COC(=O)C[C@H](O)[C@H](CC(C)C)NC(=O)[C@H](C)NC(=O)C[C@H](O)[C@H](CC(C)C)NC(=O)[C@H](CCS(C)(=O)=O)NC(=O)[C@H](Cc1ccccc1)NC(=O)OC(C)(C)C` (Boc-F[Met(O2)][Sta]A[Sta]-OMe), the concentration for half-maximal inhibition (IC50) is 10000 nM.

`CCCC[C@H](NC(=O)[C@H](Cc1ccccc1)NC(=O)OC(C)(C)C)C(=O)N[C@@H](CC(C)C)[C@@H](O)CC(=O)N[C@@H](C)C(=O)N[C@@H](CC(C)C)[C@@H](O)CC(=O)O` (Boc-F[Nle][Sta]A[Sta]-OH) had an IC50 of 30.2 nM.

`CCCC[C@H](NC(=O)[C@H](Cc1ccccc1)NC(=O)OC(C)(C)C)C(=O)N[C@@H](CC(C)C)[C@@H](O)CC(=O)N[C@@H](C)C(=O)N[C@@H](CC(C)C)[C@@H](O)CC(=O)OC` (Boc-F[Nle][Sta]A[Sta]-OMe) had an IC50 of 120 nM.

For `COC(=O)C[C@H](O)[C@H](CC(C)C)NC(=O)[C@H](C)NC(=O)C[C@H](O)[C@H](CC(C)C)NC(=O)C(NC(=O)[C@H](Cc1ccccc1)NC(=O)OC(C)(C)C)c1cccs1` (some centres undefined) (Boc-F[X1][Sta]A[Sta]-OMe), it took 251 nM to reach half-maximal inhibition (IC50).

In the case of `COC(=O)C[C@H](O)[C@H](CC(C)C)NC(=O)[C@H](C)NC(=O)C[C@H](O)[C@H](CC(C)C)NC(=O)C(NC(=O)[C@H](Cc1ccccc1)NC(=O)OC(C)(C)C)C1CCCCC1` (some centres undefined) (Boc-F[ξChg][Sta]A[Sta]-OMe), inhibition was half-maximal at 151 nM (IC50).

In the case of `COC(=O)C[C@H](O)[C@H](CC(C)C)NC(=O)[C@H](C)NC(=O)C[C@H](O)[C@H](CC(C)C)NC(=O)C(NC(=O)[C@H](Cc1ccccc1)NC(=O)OC(C)(C)C)C1CCCC1` (some centres undefined) (Boc-F[ξGly(cPent)][Sta]A[Sta]-OMe), the concentration for half-maximal inhibition (IC50) is 37.2 nM.

With `COC(=O)C[C@H](O)[C@H](CC(C)C)NC(=O)[C@H](C)NC(=O)C[C@H](O)[C@H](CC(C)C)NC(=O)C(NC(=O)[C@H](Cc1ccccc1)NC(=O)OC(C)(C)C)c1ccccc1` (some centres undefined) (Boc-F[ξPhg][Sta]A[Sta]-OMe), the midpoint of inhibition, the IC50, lay at 93.3 nM.

On to `COC(=O)C[C@H](O)[C@H](CC(C)C)NC(=O)[C@H](C)NC(=O)C[C@H](O)[C@H](CC(C)C)NC(=O)[C@H](Cc1ccccc1)NC(=O)[C@H](Cc1ccccc1)NC(=O)CC(C)C` (Isovaleryl-FF[Sta]A[Sta]-OMe), for which the IC50 was 316 nM.

By IC50 is commonly meant the concentration at which inhibition is half-maximal. Higher therefore signals weaker potency in that assay.
